Bounds are passed on as bounds.

For orientation: Ki means a dissociation constant, usually derived from enzyme kinetics or from competition with a known ligand. A lower Ki goes with higher affinity. Usually EC50 stands for the concentration needed to bring the measured effect to its halfway point. A low value points to higher potency in that assay.

Experiment [1] addresses Beta-1 adrenergic receptor (Rattus norvegicus, UniProt P18090). Kind of experiment: Displacement of [3H]dihydroalprenolol from adrenergic beta 1 receptor of rat cerebral cortical membranes. The class given is cell membranes, Membrane. A general note: Displacement assays read how much labelled ligand stays bound in the presence of the test substance.
For experiment [2], the target named is Beta-2 adrenergic receptor (Rattus norvegicus, UniProt P10608). Kind of experiment: Binding affinity against adrenergic beta 2 receptor versus 1 nM [3H]dihydroalprenolol in rat […] cerebellar membranes. Type of experiment: cell membranes, Cerebellum, Membrane.
Sequence of Beta-2 adrenergic receptor (P10608 whole entry): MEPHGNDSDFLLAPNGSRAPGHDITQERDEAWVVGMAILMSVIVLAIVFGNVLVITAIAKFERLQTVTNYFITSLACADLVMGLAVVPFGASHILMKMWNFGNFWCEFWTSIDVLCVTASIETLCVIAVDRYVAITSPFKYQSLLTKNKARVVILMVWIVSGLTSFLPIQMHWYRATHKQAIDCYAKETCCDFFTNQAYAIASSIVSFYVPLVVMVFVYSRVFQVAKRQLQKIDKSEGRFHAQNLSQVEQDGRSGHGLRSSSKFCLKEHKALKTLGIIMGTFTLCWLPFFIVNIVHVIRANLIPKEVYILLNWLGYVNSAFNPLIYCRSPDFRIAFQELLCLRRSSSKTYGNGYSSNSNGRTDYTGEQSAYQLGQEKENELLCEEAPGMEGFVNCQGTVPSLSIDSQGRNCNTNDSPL
The target of experiment [3] is T1, Adrenergic receptor alpha-2 (Rattus norvegicus, UniProt P22086+P19328+P22909).
T1 sequence (P22086 whole entry): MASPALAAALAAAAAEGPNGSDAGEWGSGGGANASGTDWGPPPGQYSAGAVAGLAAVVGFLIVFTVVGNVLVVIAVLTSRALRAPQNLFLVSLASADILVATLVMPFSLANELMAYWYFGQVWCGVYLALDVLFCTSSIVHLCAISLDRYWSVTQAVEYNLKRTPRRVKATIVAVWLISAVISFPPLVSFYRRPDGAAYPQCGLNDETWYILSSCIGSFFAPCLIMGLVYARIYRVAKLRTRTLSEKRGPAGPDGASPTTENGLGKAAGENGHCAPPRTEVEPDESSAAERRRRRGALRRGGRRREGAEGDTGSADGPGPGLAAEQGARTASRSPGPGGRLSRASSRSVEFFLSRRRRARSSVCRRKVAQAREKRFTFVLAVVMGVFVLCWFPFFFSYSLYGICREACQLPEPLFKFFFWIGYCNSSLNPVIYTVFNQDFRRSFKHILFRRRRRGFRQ
T1 sequence (P19328 whole entry): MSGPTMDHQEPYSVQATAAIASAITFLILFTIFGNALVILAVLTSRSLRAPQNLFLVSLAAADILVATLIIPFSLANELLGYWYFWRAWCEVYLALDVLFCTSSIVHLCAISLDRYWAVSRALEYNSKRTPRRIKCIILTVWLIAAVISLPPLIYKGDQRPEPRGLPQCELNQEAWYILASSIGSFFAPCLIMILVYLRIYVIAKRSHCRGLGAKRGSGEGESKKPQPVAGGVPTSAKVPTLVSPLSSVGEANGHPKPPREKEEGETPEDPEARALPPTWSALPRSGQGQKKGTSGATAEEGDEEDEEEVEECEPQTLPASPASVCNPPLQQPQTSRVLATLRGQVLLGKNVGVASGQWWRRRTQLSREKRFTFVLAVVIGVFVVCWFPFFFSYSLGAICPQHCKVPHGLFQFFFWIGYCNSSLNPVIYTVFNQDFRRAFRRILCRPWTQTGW
T1 sequence (P22909 whole entry): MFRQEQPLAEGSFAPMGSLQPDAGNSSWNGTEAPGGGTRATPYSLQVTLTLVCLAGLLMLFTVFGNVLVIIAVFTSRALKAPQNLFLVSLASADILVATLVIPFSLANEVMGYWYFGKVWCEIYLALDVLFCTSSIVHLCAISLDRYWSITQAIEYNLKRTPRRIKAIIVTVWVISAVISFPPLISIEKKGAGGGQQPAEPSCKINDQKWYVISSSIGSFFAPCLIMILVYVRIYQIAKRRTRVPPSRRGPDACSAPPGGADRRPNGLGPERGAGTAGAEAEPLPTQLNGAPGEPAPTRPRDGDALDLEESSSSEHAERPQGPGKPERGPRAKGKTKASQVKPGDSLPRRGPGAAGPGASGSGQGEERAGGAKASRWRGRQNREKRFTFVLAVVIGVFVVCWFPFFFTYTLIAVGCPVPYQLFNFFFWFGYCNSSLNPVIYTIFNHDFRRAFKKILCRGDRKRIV
Description: Displacement of [3H]clonidine from adrenergic alpha 2 receptor of rat cerebral cortical membranes. Type of experiment: cell membranes, Membrane.

The species entered for a further experiment is Cavia porcellus. Description: Effective concentration for stimulation of [3H]phosphoinositide formation in guinea pig synaptoneurosomes expressing alpha-1 receptor. The class given is functional. The method, boiled down: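 α1 agonism was read as stimulation of [³H]phosphoinositol formation in guinea pig synaptoneurosomes. EC50 is given as a mean. Efficacy is expressed relative to the parent amine set at 100.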

Experiment [4] has as its target T2, Adrenergic receptor alpha-1 (Rattus norvegicus, UniProt P15823+P23944+P43140).
T2 sequence (P15823 whole entry): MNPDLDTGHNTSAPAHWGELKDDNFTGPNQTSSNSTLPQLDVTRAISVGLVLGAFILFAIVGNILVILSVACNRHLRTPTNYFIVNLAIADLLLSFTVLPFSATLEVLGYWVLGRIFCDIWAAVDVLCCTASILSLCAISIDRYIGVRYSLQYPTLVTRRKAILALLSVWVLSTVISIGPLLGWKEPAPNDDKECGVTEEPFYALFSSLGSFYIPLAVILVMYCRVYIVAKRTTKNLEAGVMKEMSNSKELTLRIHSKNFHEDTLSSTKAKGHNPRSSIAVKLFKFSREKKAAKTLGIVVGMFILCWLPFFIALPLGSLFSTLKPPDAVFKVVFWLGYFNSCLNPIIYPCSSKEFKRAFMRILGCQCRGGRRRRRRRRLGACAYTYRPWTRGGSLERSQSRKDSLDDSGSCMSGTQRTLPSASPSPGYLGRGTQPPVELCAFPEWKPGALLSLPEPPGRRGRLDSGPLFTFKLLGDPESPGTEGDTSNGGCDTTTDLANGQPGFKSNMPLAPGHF
T2 sequence (P23944 whole entry): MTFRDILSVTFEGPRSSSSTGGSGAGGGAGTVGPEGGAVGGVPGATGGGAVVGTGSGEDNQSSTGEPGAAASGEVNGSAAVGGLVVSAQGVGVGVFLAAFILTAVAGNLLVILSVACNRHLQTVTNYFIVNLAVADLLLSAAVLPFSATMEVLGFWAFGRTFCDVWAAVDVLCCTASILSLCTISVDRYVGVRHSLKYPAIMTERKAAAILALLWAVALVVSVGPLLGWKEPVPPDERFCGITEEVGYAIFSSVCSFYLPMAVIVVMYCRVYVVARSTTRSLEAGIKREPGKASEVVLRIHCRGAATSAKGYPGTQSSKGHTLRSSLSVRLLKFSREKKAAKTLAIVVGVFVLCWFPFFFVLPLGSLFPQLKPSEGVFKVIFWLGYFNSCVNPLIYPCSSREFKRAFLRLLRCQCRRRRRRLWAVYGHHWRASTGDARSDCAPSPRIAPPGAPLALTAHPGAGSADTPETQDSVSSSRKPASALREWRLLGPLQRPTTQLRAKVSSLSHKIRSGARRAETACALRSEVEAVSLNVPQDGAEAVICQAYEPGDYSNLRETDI
T2 sequence (P43140 whole entry): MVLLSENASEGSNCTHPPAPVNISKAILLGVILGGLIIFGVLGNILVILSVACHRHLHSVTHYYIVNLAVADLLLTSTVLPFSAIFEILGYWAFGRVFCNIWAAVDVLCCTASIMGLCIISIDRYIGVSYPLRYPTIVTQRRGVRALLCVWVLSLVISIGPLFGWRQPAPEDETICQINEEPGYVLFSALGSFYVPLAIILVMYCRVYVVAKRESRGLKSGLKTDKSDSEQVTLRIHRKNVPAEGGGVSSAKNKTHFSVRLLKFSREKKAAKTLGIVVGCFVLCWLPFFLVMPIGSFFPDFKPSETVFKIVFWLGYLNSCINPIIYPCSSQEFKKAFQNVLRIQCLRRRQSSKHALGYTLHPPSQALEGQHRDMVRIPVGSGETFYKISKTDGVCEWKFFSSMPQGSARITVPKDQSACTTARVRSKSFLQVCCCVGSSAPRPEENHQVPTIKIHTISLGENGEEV
Kind of experiment: Displacement of [3H]WB-4101 from adrenergic alpha 1 receptor of rat cerebral cortical membranes. The class given is cell membranes, Membrane.

In another experiment the target is Adrenergic receptor beta (Rattus norvegicus, UniProt P18090+P10608+P26255). Kind of experiment: Stimulation of cyclic AMP accumulation in C6 glioma cells expressing adrenergic beta receptor. Type of experiment: functional, cell-based. Put shortly: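 β agonism was read as stimulation of cyclic AMP accumulation in rat C6 glioma cells. EC50 is given as a mean. Efficacy is expressed relative to the parent amine set at 100.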

Sequence of Beta-1 adrenergic receptor (P18090 whole entry): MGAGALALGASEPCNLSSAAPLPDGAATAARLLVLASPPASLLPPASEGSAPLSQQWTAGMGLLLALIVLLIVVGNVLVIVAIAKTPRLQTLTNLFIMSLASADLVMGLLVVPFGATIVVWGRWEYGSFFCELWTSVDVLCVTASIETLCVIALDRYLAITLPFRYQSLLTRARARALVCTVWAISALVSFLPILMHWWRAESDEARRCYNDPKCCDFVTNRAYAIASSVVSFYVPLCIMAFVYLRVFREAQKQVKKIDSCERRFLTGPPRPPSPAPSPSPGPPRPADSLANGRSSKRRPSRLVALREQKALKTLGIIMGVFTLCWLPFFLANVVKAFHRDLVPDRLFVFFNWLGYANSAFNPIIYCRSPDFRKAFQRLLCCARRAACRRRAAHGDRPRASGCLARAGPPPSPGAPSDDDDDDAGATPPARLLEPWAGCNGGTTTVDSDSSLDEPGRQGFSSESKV

Consider `CNCC(O)c1cc(F)c(O)c(O)c1F` (stereo not given), for which the inhibitory constant (Ki) in experiment [1] amounted to 2.3 µM; in experiment [2], 0.71 µM; in experiment [3], 1.2 µM; in experiment [4], 39 µM. Also, the midpoint of the response in the experiment filed under Cavia porcellus, the EC50, lay at 2.6 µM.
With `NCC(O)c1cc(O)c(O)c(F)c1` (stereo not given), the Ki in experiment [1] amounted to 1.5 µM; in experiment [2], 5.5 µM; in experiment [3], 0.15 µM; in experiment [4] it was 2.3 µM.
Consider `NCC(O)c1cc(O)c(O)cc1F` (stereo not given), for which the concentration for a half-maximal effect (EC50) in the experiment filed under Cavia porcellus was found to be 4.2 µM.
For `NCC(O)c1ccc(O)c(O)c1F` (stereo not given), the Ki in experiment [3] worked out at 2.1 µM; in experiment [4] it was 23 µM. In the experiment filed under Cavia porcellus, this molecule came in with a concentration giving a half-maximal response (EC50) of more than 180 µM.
On to `CNCC(O)c1cccc(O)c1F` (stereo not given), for which the Ki was determined as 4 µM in experiment [1], 1.2 µM in experiment [3] and 17 µM in experiment [4]. The molecule also showed an EC50 in the experiment filed under Cavia porcellus of 80 µM.
For `NCC(O)c1cc(F)c(O)c(O)c1F` (stereo not given), in that order: 5.6 µM, 3.5 µM, 24 µM and 83 µM.
For `CNCC(O)c1c(F)ccc(O)c1F` (stereo not given), in that order: 81 µM, 0.94 µM, 17 µM and 4.3 µM.
For the molecule `CNCC(O)c1cc(O)c(O)cc1F` (stereo not given), the Ki was found to be 63 µM in experiment [1] and 0.009 µM in experiment [3]. Besides, the EC50 at Adrenergic receptor beta was more than 1.5 µM.
Take `NCC(O)c1c(F)cc(O)c(O)c1F` (stereo not given): the Ki in experiment [1] was more than 50 µM; in experiment [3], 0.75 µM. For the same molecule, the EC50 on Adrenergic receptor beta and in the experiment filed under Cavia porcellus was more than 100 µM in each case.
Molecule `CNCC(O)c1ccc(O)c(O)c1F` (stereo not given) had a Ki in experiment [3] of 0.066 µM.
Regarding `CNCC(O)c1cc(O)ccc1F` (stereo not given), the figures for the Ki in experiment [1], in experiment [3] and in experiment [4] were 180 µM, 0.23 µM and 2.1 µM, respectively. The molecule also came in with an EC50 in the experiment filed under Cavia porcellus of 8 µM.
Take `CNCC(O)c1ccc(F)c(O)c1` (stereo not given): in the experiment listed under Cavia porcellus, the EC50 came out at 16 µM.
For the molecule `CNC[C@H](O)c1ccc(O)c(O)c1` [EPINEPHRINE], the affinity in experiment [1] corresponds to a Ki of 1.2 µM.
The molecule `CNC[C@H](O)c1cccc(O)c1` [PHENYLEPHRINE] came in with an EC50 in the experiment listed under Cavia porcellus of 6 µM.

The values are drawn from ChEMBL document CHEMBL1126929, “Syntheses of 2,5- and 2,6-difluoronorepinephrine, 2,5-difluoroepinephrine, and 2,6-difluorophenylephrine: effect of disubstitution with fluorine on adrenergic activity” (J Med Chem, 1993).
